Assay results: ChEMBL document CHEMBL1130345, “A technetium-99m SPECT imaging agent which targets the dopamine transporter in primate brain” (J Med Chem, 1997)
Several values for one entry are separate records, joined by “and”; a condition that tells them apart may be missing. Equal values may be shown once.

Assays:
[1] = target: Sodium-dependent dopamine transporter (Macaca fascicularis, UniProt Q9GJT6); test: Inhibition of [3H]WIN-35428 binding to dopamine transporter using of Cynomolgus monkey caudate-putamen; assay type: tissue-based
Chain of Sodium-dependent dopamine transporter (Q9GJT6 whole entry): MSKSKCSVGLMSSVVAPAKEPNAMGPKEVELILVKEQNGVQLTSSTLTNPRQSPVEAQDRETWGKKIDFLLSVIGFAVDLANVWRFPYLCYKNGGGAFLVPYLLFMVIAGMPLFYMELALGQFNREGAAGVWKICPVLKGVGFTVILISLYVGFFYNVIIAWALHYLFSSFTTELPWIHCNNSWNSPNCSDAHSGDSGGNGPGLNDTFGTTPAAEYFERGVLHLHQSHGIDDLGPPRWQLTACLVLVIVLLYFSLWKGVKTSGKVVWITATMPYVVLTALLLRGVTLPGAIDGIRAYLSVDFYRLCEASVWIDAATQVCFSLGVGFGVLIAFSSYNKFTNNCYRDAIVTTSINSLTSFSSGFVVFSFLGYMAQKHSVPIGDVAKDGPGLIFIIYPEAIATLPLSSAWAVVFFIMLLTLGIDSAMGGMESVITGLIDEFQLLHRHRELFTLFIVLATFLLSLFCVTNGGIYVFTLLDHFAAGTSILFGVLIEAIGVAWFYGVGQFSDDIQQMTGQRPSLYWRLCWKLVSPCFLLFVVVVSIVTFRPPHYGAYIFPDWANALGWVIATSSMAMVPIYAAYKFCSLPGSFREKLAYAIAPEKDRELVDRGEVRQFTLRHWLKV
In short: (§1)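 Caudate-putamen membranes (washed in 50 mM Tris-HCl pH 7.4, 3800g spins) incubated at 4 mg original wet tissue/mL with 0.3 nM [3H]WIN35,428 and 7–14 competitor concentrations in 50 mM Tris-HCl/100 mM NaCl pH 7.4, 2 h at 0–4 °C. Filtered on BSA-soaked GF/B filters, scintillation counting. Nonspecific binding defined with 30 μM (–)-cocaine. IC50 computed by EBDA; independent experiments in triplicate.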

[2] = species: Macaca fascicularis; test: Relative affinity for dopamine and serotonin transporters
[3] = target: Sodium-dependent serotonin transporter; test: Inhibition of [3H]- citalopram binding to serotonin transporter of Cynomolgus monkey caudate-putamen; assay type: tissue-based
In short: as §1, with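 “1” for “0.3”, “[3H]citalopram” for “[3H]WIN35,428”, “polyethylenimine-soaked” for “BSA-soaked”, “1” for “30”, “fluoxetine.” for “(–)-cocaine.”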

Compound | IC50 [1] | Ratio [2] | IC50 [3]
COC(=O)C1C(c2ccc(F)cc2)CC2CCC1N2Cc1ccccc1 (stereo not given) | 0.0589 µM | 18 | 1.07 µM
COC(=O)C1C(c2ccc(F)cc2)CC2CCC1N2CCCCCc1ccccc1 (stereo not given) | 0.0034 µM | 15 | 0.0499 µM
[N-[2-[(3'-N'-PROPYL-3''ALPHA-(BIS(4-FLUORORPHENYL)METHOXY)TROPANE-2''BETA-CARBOXYLIC ACID METHYL ESTER)(2-MERCAPTOETHYL)AMINO]ACETYL]-2-AMINOETHANETHIOLATO]RHENIUM(V) OXIDE (DIASTEREOMERIC MIX) [listing 1 of 2 here] |  | 90 | 
COC(=O)[C@@H]1C2CCC(C[C@@H]1OC(c1ccc(F)cc1)c1ccc(F)cc1)N2Cc1ccccc1 (stereo not given in full) |  |  | 4.97 µM
COC(=O)[C@@H]1C2CCC(C[C@@H]1OC(c1ccc(F)cc1)c1ccc(F)cc1)N2CCCCCc1ccccc1 (stereo not given in full) |  | 6 | 0.55 µM
COC(=O)C1C(c2ccc(F)cc2)CC2CCC1N2CCCc1ccccc1 (stereo not given) | 0.0014 µM | 95 | 0.133 µM
COC(=O)[C@@H]1C2CCC(C[C@@H]1OC(c1ccc(F)cc1)c1ccc(F)cc1)N2CCCc1ccccc1 (stereo not given in full) |  |  | 0.0197 µM
[N-[2-[(3'-N'-PROPYL-3''ALPHA-(BIS(4-FLUORORPHENYL)METHOXY)TROPANE-2''BETA-CARBOXYLIC ACID METHYL ESTER)(2-MERCAPTOETHYL)AMINO]ACETYL]-2-AMINOETHANETHIOLATO]RHENIUM(V) OXIDE (DIASTEREOMERIC MIX) [listing 2 of 2 here] | 0.482 µM and 0.616 µM and 0.343 µM |  | 
